# pEC50: −log10 of the molar value. Active and inactive are the calls of the source. The rule behind the calls is not given here.
# Columns and labels:
# Liver = assay: Metabolic stability in mouse liver microsomes assessed as compound remaining at 4 uM measured after 30 mins in presence of NADPH by LC-MS/MS analysis; type: ADME, microsome; details: 0.5 h
# Method in brief: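 Human, mouse or rat liver microsomes were incubated with compound at 4 μM final for 30 min at 37 °C (n = 1). Percent of parent remaining was quantified by LC-MS/MS.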
# [1] = target: T1, GABA-A receptor; alpha-1/beta-3/gamma-2 (Homo sapiens, UniProt P14867+P18507+P28472); assay: Binding affinity to human GABAA alpha1beta3gamma2 receptor expressed in HEK293 cells assessed as GABA-induced membrane potential change preincubated for 3 mins followed by addition of GABA measured after 3 mins by FLIPR assay; type: cell-based
# T1 sequence (P14867 whole entry): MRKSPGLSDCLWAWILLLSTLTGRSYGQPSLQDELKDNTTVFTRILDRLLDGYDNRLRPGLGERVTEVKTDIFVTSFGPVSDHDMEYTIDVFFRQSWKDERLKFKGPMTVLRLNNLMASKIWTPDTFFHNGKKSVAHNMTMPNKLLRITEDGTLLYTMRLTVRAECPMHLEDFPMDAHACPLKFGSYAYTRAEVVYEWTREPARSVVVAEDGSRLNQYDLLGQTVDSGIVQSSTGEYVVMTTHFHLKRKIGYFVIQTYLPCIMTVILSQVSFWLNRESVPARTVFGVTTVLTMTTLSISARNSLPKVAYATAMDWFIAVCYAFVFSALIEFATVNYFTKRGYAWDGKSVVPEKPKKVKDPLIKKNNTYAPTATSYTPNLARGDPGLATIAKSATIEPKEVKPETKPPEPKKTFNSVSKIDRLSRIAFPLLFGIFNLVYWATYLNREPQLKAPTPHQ
# T1 sequence (P18507 whole entry): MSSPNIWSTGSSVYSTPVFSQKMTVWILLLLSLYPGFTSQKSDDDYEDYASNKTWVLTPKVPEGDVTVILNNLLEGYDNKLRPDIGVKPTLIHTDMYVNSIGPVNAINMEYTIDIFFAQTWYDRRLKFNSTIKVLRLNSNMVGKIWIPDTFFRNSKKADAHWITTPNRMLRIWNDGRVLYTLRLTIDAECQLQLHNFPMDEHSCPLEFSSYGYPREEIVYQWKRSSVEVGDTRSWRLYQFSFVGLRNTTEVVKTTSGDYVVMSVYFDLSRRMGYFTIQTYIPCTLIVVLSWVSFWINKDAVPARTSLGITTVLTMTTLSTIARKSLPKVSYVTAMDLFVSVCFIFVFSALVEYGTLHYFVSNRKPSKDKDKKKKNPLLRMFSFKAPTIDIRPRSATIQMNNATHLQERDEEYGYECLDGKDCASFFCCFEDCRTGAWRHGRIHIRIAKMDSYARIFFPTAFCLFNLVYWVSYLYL
# T1 sequence (P28472 whole entry): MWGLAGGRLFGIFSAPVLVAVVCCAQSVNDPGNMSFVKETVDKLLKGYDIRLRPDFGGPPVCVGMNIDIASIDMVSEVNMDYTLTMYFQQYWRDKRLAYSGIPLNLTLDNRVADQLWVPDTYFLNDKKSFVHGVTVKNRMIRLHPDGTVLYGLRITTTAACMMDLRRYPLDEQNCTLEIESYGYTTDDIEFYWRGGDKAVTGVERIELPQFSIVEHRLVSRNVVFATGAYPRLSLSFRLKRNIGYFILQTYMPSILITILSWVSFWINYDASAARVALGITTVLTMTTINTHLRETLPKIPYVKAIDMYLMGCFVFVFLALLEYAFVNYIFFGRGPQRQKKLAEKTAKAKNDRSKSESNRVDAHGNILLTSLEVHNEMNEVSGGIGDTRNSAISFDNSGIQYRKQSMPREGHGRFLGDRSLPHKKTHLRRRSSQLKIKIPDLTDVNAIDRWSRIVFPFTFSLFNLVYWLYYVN
# Method in brief: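 Stably transfected HEK293T cells expressing α1β3γ2 (n = 2) or α3β3γ2 (n = 1) GABAARs. Membrane potential was read as fluorescence changes on a FLIPR Tetra, and EC50 was derived.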
# [2] = Total plasma concentration in Sprague-Dawley rat at 10 mg/kg, po measured after 60 mins by LC-MS/MS analysis; type: ADME, organism-based
# Method in brief: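 Sprague-Dawley rats (n = 3 per time point) were given 10 mg/kg p.o. Total plasma concentrations were taken at 15, 30, 60 and 120 min. Brain levels of the dosed ligand and of the carboxylic acid metabolite were taken at 60 or 120 min.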
# Mus musculus = assay: Anxiolytic-like activity in Swiss Webster mouse marble burying model of anxiety assessed as suppression of marble burying activity at 30 mg/kg, ip administered 30 mins prior to test relative to vehicle-control; type: functional, organism-based
# Method in brief: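 Male NIH Swiss Webster mice (n = 10) received vehicle or compound at 10 or 30 mg/kg i.p. 30 min before marble burying testing. Sedation-like behaviour was noted by observation. Analysis was ANOVA with Dunnett's test vs vehicle.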
# [3] = target: T2, GABA-A receptor; alpha-2/beta-3/gamma-2 (Homo sapiens, UniProt P18507+P28472+P47869); assay: Modulation of recombinant human GABA alpha2beta3gamma2 receptor expressed in HEK293 cells assessed as change in GABA-induced current at -80 mV holding potential preincubated for 3 mins followed by co-administration of GABA by electrophysiology method; type: cell-based
# T2 sequence (P18507 whole entry): T1 sequence (P18507 whole entry)
# T2 sequence (P28472 whole entry): T1 sequence (P28472 whole entry)
# T2 sequence (P47869 whole entry): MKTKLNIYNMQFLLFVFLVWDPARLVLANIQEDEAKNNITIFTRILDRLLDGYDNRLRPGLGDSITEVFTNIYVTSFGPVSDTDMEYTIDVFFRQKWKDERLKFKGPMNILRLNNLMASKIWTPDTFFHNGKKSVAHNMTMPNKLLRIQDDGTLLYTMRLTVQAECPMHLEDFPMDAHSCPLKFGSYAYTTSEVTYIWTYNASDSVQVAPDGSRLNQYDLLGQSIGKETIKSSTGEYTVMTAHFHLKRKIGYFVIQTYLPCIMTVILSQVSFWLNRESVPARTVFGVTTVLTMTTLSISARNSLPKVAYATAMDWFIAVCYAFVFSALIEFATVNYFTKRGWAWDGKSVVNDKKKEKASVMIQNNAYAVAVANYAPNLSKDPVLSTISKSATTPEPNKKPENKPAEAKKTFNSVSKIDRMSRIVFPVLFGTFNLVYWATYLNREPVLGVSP
# [4] = AUC in femoral artery/vein cannulated Sprague-Dawley rat at 10 mg/kg, ip administered […] as single dose by LC-MS/MS analysis; type: ADME, organism-based; details: in vivo
# Method in brief: (§1)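 Male Sprague-Dawley rats (n = 3 per time point) were dosed 1 mg/kg i.v. or 10 mg/kg i.p. Plasma concentrations were measured at set time points. Clearance, Vdss and T½ came from the i.v. arm, and AUC, Cmax and Tmax from the i.p. arm.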
# [5] = Cmax in femoral artery/vein cannulated Sprague-Dawley rat at 10 mg/kg, ip administered […] as single dose by LC-MS/MS analysis; type: ADME, organism-based; design: dose 10 mg/kg, route intraperitoneal; details: in vivo; method in brief: as §1
# Plasma = assay: Fraction unbound in rat plasma by equilibrium dialysis method; type: ADME, cell-free
# Method in brief: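 Fraction unbound was determined in vitro by equilibrium dialysis with rat plasma protein and rat brain.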
# [6] = Total plasma concentration in Sprague-Dawley rat at 10 mg/kg, ip measured after 4 hrs; type: ADME, organism-based
# Method in brief: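 Rats were given 10 mg/kg i.p. (n = 3), and total plasma and brain concentrations were measured at 4 h. Unbound concentrations were calculated as Fu × total concentration, and Kp,uu = Cu,brain/Cu,plasma.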
structure (smiles),measurement,setting,value
C#Cc1ccc2c(c1)C(c1ccccn1)=NCc1c(-c3cnco3)ncn1-2,Stability,Liver,90%
same,pEC50,[1],< 4.70
same,concentration at 1 h,[2],3.91 µM
same,Activity,Mus musculus,Active
same,pEC50,[3],6.93
same,AUC,[4],16.5 µM·h
same,Cmax,[5],3.09 µM
same,Fu,Plasma,25.9%
same,concentration at 4 h,[6],2130 nM
